In ChEMBL document CHEMBL1149096 (J Med Chem, 2004):
Square brackets hold non-standard residues; d marks the D form. Peptide text beside a SMILES is read from it. NMeF = CN[C@@H](Cc1ccccc1)C(=O)O

What was measured:
[1] = target: Delta-type opioid receptor (Mus musculus, UniProt P32300); assay: Inhibitory concentration required for 50 percent inhibition of opioid receptor delta 1 induced contractions in mouse vas deferens (MVD) smooth muscle contraction assays; assay type: functional
In short: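 Electrically stimulated MVD (male ICR mice, 25-40 g) and GPI longitudinal muscle myenteric plexus strips (male Hartley guinea pigs, 250-500 g). Baths held 37 °C oxygenated Krebs bicarbonate (Mg-free for MVD), tension 1 g GPI / 0.5 g MVD. Stimulation 0.1 Hz, 0.4 ms pulses (2 ms MVD), supramaximal voltage. […] IC50 from two to four tissues by nonlinear least squares.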

[2] = target: Mu-type opioid receptor (Cavia porcellus, UniProt P97266); assay: Inhibitory concentration for inhibition of Opioid receptor mu 1 induced contractions in guinea pig ileum (GPI) smooth muscle assays; assay type: functional, tissue-based
Chain of Mu-type opioid receptor (P97266 whole entry): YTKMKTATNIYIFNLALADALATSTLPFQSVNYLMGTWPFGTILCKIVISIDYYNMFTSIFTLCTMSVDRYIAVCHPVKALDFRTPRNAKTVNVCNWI
In short: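 Electrically stimulated MVD (male ICR mice, 25-40 g) and GPI longitudinal muscle myenteric plexus strips (male Hartley guinea pigs, 250-500 g). Baths held 37 °C oxygenated Krebs bicarbonate (Mg-free for MVD), tension 1 g GPI / 0.5 g MVD. Stimulation 0.1 Hz, 0.4 ms pulses (2 ms MVD), supramaximal voltage. IC50 from two to four tissues by nonlinear least squares.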

[3] = target: Delta-type opioid receptor (Mus musculus) (UniProt P32300); conditions: Vas deferens; filed as agonist
Chain of Delta-type opioid receptor (Mus musculus) (P32300 whole entry): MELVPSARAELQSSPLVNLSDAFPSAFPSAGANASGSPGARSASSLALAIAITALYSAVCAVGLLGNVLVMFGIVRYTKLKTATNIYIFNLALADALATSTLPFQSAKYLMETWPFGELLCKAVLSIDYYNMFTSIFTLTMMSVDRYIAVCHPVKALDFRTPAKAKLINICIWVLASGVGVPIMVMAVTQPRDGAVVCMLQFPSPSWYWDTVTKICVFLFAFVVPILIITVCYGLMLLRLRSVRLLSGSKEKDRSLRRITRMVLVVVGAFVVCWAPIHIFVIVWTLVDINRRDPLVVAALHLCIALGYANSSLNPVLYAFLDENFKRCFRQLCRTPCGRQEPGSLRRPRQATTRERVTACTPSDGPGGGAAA

[4] = target: Mu-type opioid receptor (Cavia porcellus) (UniProt P97266); conditions: Ileum, filed as agonist
Chain of Mu-type opioid receptor (Cavia porcellus) (P97266 whole entry): as the sequence (P97266 whole entry) above

Chain of Delta-type opioid receptor (P32300 whole entry): as the sequence (P32300 whole entry) above

SMILES: CN(C(=O)[C@@H]1CCCN1C(=O)[C@@H](N)Cc1ccc(O)cc1)[C@@H](Cc1ccccc1)C(=O)N1CCC[C@@H]1C(N)=O (H-YP[NMeF][dP]-NH2)
- IC50 [1]: 243 nM
- IC50 [2]: 59.4 nM
- Ke [3]: Agonist
- Ke [4]: Agonist
